Measured values: ChEMBL document CHEMBL1125376, “Class III antiarrhythmic activity of novel substituted 4-[(methylsulfonyl)amino]benzamides and sulfonamides” (J Med Chem, 1992)
Where “and” joins values, the source holds several entries; their conditions need not be identical. Equal entries are not always repeated.

Assays:
[1] = test system: Canis familiaris; experiment: Ventricular effective refractory period, after intravenous administration in open-chest anesthetized dogs at dose of 0.5 mg/kg; type: functional, Canis lupus familiaris, Heart; details: dose 10.0 mg/kg, in the assay text read “10.0 mg/kg” for “0.5 mg/kg”
Procedure, shortened: (§1)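 Mongrel dogs, pentobarbital-anesthetized (30 mg/kg iv plus 5 mg/kg per h), open chest. Compound given iv. Atrial and ventricular effective refractory periods and conduction times measured during pacing at 300 ms, along with heart rate and mean arterial pressure. Two doses per compound, chosen from dose-response runs. Values are % change from predrug, mean ± SE.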

[2] = test system: Canis familiaris; experiment: Ventricular effective refractory period, after intravenous administration in open-chest anesthetized dogs at dose of 0.05 mg/kg; type: functional, Canis lupus familiaris, Heart; details: dose 5.0 mg/kg, in the assay text read “5.0 mg/kg” for “0.05 mg/kg”; procedure, shortened: as §1
[3] = species on record: Canis familiaris; experiment: Effect on the transmembrane potential of dog Purkinje fibers paced at a basic cycle length of stimulation of 1000 ms, repolarization time to -60 mV; type: functional; details: Canis lupus familiaris; Purkinje fiber
Procedure, shortened: (§2)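 Purkinje fiber bundles were taken from pentobarbital-anesthetized mongrel dogs. They were superfused at 37.5-38.0 °C with Tyrode's (mM: NaCl 138, KCl 4, CaCl2 2, NaHCO3 24, MgCl2 0.5, Na2HPO4 1.8, dextrose 5) gassed with 95% O2-5% CO2, pH 7.3-7.4. Stimulation used 2.0 ms pulses at twice threshold. Fibers were equilibrated ≥1 h before drug. Action potentials were recorded at 4-6 sites and averaged per fiber.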

[4] = test system: Canis familiaris; experiment: Atrial effective refractory period, after intravenous administration in open-chest anesthetized dogs at dose of 10.0 mg/kg
[5] = test system: Canis familiaris; experiment: Ventricular conduction time, after intravenous administration in open-chest anesthetized dogs at dose of 0.5 mg/kg; type: functional, Canis lupus familiaris, Heart; details: dose 10.0 mg/kg, in the assay text read “10.0 mg/kg” for “0.5 mg/kg”; procedure, shortened: as §1
[6] = species on record: Canis familiaris; experiment: Effect on the transmembrane potential of dog Purkinje fibers paced at a basic cycle length of stimulation of 300 ms, repolarization time to -60 mV; type: functional; details: Canis lupus familiaris; Purkinje fiber; procedure, shortened: as §2
[7] = species on record: Canis familiaris; experiment: Effect on the transmembrane potential of dog Purkinje fibers paced at a basic cycle length of stimulation of 1000 ms, repolarization time to -60 mV, at a concentration of 0.3 uM; type: functional; details: Canis lupus familiaris, Purkinje fiber; procedure, shortened: as §2
[8] = test system: Canis familiaris; experiment: Heart rate, after intravenous administration in open-chest anesthetized dogs at dose of 0.5 mg/kg; type: functional, Canis lupus familiaris; details: dose 10.0 mg/kg, in the assay text read “10.0 mg/kg” for “0.5 mg/kg”; procedure, shortened: as §1
[9] = test system: Canis familiaris; experiment: Heart rate, after intravenous administration in open-chest anesthetized dogs at dose of 0.05 mg/kg; type: functional, Canis lupus familiaris; details: dose 5.0 mg/kg, in the assay text read “5.0 mg/kg” for “0.05 mg/kg”; procedure, shortened: as §1
[10] = test system: Canis familiaris; experiment: Atrial conduction time, after intravenous administration in open-chest anesthetized dogs at dose of 10.0 mg/kg
[11] = test system: Canis familiaris; experiment: Mean arterial pressure, after intravenous administration in open-chest anesthetized dogs at dose of 0.5 mg/kg; type: functional, Canis lupus familiaris, Artery; details: dose 10.0 mg/kg, in the assay text read “10.0 mg/kg” for “0.5 mg/kg”; procedure, shortened: as §1
[12] = test system: Canis familiaris; experiment: Mean arterial pressure, after intravenous administration in open-chest anesthetized dogs at dose of 0.05 mg/kg; type: functional, Canis lupus familiaris, Artery; details: dose 5.0 mg/kg, in the assay text read “5.0 mg/kg” for “0.05 mg/kg”; procedure, shortened: as §1
[13] = (§3) Maximum rate of depolarization of the upstroke of the action potential at 3 uM
Procedure, shortened: (§4)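 Purkinje fiber bundles from pentobarbital-anesthetized mongrel dogs, superfused at 37.5-38.0 °C with Tyrode's solution (95% O2-5% CO2, pH 7.3-7.4). Stimulation with 2.0 ms square pulses at 2× threshold. Fibers equilibrated at least 1 h before drug. Action potentials recorded at four to six sites, control vs drug, and averaged per fiber.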

[14] = species on record: Canis familiaris; experiment: Effect on transmembrane potential of dog Purkinje fibers paced at a basic cycle length of stimulation of 300 ms, repolarization time to -60 mV at 3 uM; type: functional; details: Canis lupus familiaris, Purkinje fiber; procedure, shortened: as §2
[15] = species on record: Canis familiaris; experiment: Effect on the transmembrane potential of dog Purkinje fibers paced at a basic cycle length of stimulation of 1000 ms, repolarization time to -60 mV at 3 uM; type: functional; details: Canis lupus familiaris, Purkinje fiber; procedure, shortened: as §2
[16] = test system: Canis familiaris; experiment: Prodrug ventricular fibrillation threshold(VFT) in open-chest anesthetized dogs(Control = 8+/-1) at a dose of 2.5 mg/kg iv; type: functional, Canis lupus familiaris, Cardiac ventricle
[17] = species on record: Canis familiaris; experiment: Effect on the transmembrane potential of dog Purkinje fibers paced at a basic cycle length of stimulation of 1000 ms, repolarization time to -60 mV at 0.3 uM concentration; type: functional; details: Canis lupus familiaris, Purkinje fiber; procedure, shortened: as §2
[18] = species on record: Canis familiaris; experiment: Effect on the transmembrane potential of dog Purkinje fibers paced at a basic cycle length of stimulation of 300 ms, repolarization time to -60 mV at 0.3 uM concentration; type: functional; details: Canis lupus familiaris, Purkinje fiber; procedure, shortened: as §2
[19] = as §3; procedure, shortened: as §4; remark: listed apart in the source
[20] = species on record: Canis familiaris; experiment: Effect on the transmembrane potential of dog Purkinje fibers paced at a basic cycle length of stimulation of 300 ms, repolarization time to -60 mV at 3 uM concentration; type: functional; details: Canis lupus familiaris, Purkinje fiber; procedure, shortened: as §2
[21] = species on record: Canis familiaris; experiment: Effect on the transmembrane potential of dog Purkinje fibers paced at a basic cycle length of stimulation of 1000 ms, repolarization time to -60 mV at 3 uM concentration; type: functional; details: Canis lupus familiaris, Purkinje fiber; procedure, shortened: as §2
[22] = species on record: Canis familiaris; experiment: Effect on the transmembrane potential of dog Purkinje fibers paced at a basic cycle length of stimulation of 300 ms, repolarization time to -60 mV, at a concentration of 3 uM; type: functional; details: Canis lupus familiaris, Purkinje fiber; procedure, shortened: as §2
[23] = Maximum rate of depolarization of the upstroke of the action potential at 3 uM concentration; design: unit not given beside the values; procedure, shortened: as §4
[24] = test system: Canis familiaris; experiment: Effect on atrial effective refractory period, after intravenous administration in open-chest anesthetized dogs at dose of 1.0 mg/kg
[25] = species on record: Canis familiaris; experiment: Effect on the transmembrane potential of dog Purkinje fibers paced at a basic cycle length of stimulation of 1000 ms, repolarization time to -60 mV, at a concentration of 3 uM; type: functional; details: Canis lupus familiaris, Purkinje fiber; procedure, shortened: as §2
[26] = test system: Canis familiaris; experiment: Effect on heart rate, after intravenous administration in open-chest anesthetized dogs at dose of 5.0 mg/kg; type: functional, Canis lupus familiaris
[27] = test system: Canis familiaris; experiment: Effect on ventricular effective refractory period, after intravenous administration in open-chest anesthetized dogs at dose of 5.0 mg/kg; type: functional, Canis lupus familiaris, Cardiac ventricle; procedure, shortened: as §1
[28] = test system: Canis familiaris; experiment: Effect on ventricular conduction time, after intravenous administration in open-chest anesthetized dogs at dose of 5.0 mg/kg; type: functional, Canis lupus familiaris, Cardiac ventricle
[29] = test system: Canis familiaris; experiment: Effect on atrial effective refractory period, after intravenous administration in open-chest anesthetized dogs at dose of 5.0 mg/kg; type: functional, Canis lupus familiaris, Cardiac atrium
[30] = test system: Canis familiaris; experiment: Effect on ventricular conduction time, after intravenous administration in open-chest anesthetized dogs at dose of 2.5 mg/kg; type: functional, Canis lupus familiaris, Cardiac ventricle
[31] = test system: Canis familiaris; experiment: Effect on ventricular effective refractory period, after intravenous administration in open-chest anesthetized dogs at dose of 2.5 mg/kg; type: functional, Canis lupus familiaris, Cardiac ventricle; procedure, shortened: as §1
[32] = test system: Canis familiaris; experiment: Effect on atrial conduction time, after intravenous administration in open-chest anesthetized dogs at dose of 5.0 mg/kg; type: functional, Canis lupus familiaris, Cardiac atrium
[33] = test system: Canis familiaris; experiment: Effect on mean arterial pressure, after intravenous administration in open-chest anesthetized dogs at dose of 5.0 mg/kg; type: functional, Canis lupus familiaris, Artery
[34] = test system: Canis familiaris; experiment: Effect on mean arterial pressure, after intravenous administration in open-chest anesthetized dogs at dose of 2.5 mg/kg; type: functional, Canis lupus familiaris, Artery
[35] = test system: Canis familiaris; experiment: Effect on atrial conduction time, after intravenous administration in open-chest anesthetized dogs at dose of 2.5 mg/kg; type: functional, Canis lupus familiaris, Cardiac atrium
[36] = test system: Canis familiaris; experiment: Effect on atrial effective refractory period, after intravenous administration in open-chest anesthetized dogs at dose of 2.5 mg/kg; type: functional, Canis lupus familiaris, Cardiac atrium
[37] = test system: Canis familiaris; experiment: Effect on heart rate, after intravenous administration in open-chest anesthetized dogs at dose of 2.5 mg/kg; type: functional, Canis lupus familiaris

## CN(CCN1CCn2c1nc1ccccc12)S(=O)(=O)c1ccc(NS(C)(=O)=O)cc1.Cl
[1]
  Change: 19%
[2]
  Change: 18%
[3]
  APD60: 30
[4]
  Change: 66%
[5]
  Change: -5%
[6]
  APD60: 16
[7]
  APD60: 30
[8]
  Change: -24%
[9]
  Change: -15%
[10]
  Change: 3%
[11]
  Change: -8%
[12]
  Change: -9%

## CN(CCN(C)c1ccc2ccccc2n1)C(=O)c1ccc(NS(C)(=O)=O)cc1
[3]
  APD60: 36
[6]
  APD60: 17

## CN(CCN(C)S(=O)(=O)c1ccc(NS(C)(=O)=O)cc1)c1ccc2ccccc2n1
[3]
  APD60: 46
[6]
  APD60: 20

## CN(CCN(C)S(=O)(=O)c1ccc(NS(C)(=O)=O)cc1)c1nc2ccccc2n1C.Cl
[13]
  Vmax: 11
[14]
  APD60: 40
[15]
  APD60: 57
[16]
  VFT: 8 and 24
[17]
  APD60: 46
[18]
  APD60: 24
[19]
  Vmax: 13

## CS(=O)(=O)Nc1ccc(S(=O)(=O)N2CCNc3nc4ccccc4n3CC2)cc1
[3]
  APD60: 42
[6]
  APD60: 24

## CN(CCNS(=O)(=O)c1ccc(NS(C)(=O)=O)cc1)c1nc2ccccc2n1C.Cl
[20]
  APD60: 16
[21]
  APD60: 50

## Cl.Cn1c(N2CCN(C(=O)c3ccc(NS(C)(=O)=O)cc3)CC2)nc2ccccc21
[22]
  APD60: 33
[23]
  Vmax: -3
[17]
  APD60: 17
[24]
  Change: 33%
[18]
  APD60: 6
[25]
  APD60: 75

## CC(C)NCC(O)c1ccc(NS(C)(=O)=O)cc1 (configuration not stated) [SOTALOL]
[26]
  Change: -28%
[27]
  Change: 25%
[28]
  Change: -1%
[3]
  APD60: 56
[29]
  Change: 57%
[6]
  APD60: 18
[30]
  Change: -1%
[31]
  Change: 19%
[32]
  Change: -7%
[33]
  Change: -17%
[34]
  Change: -16%
[35]
  Change: -5%
[36]
  Change: 42%
[37]
  Change: -27%
